From ChEMBL document CHEMBL1147090, “Effect of antibiotics on Staphylococcus aureus producing Panton-Valentine leukocidin” (2007)
Values after ≈ are worked out from the molar mass of the structure shown. Active and inactive are the calls of the source. No cut-off for these calls is given here.

What was measured:
Staphylococcus aureus [1] = assay: Antibacterial activity against community acquired methicillin-resistant Staphylococcus aureus HT20041010 in Mueller-Hinton medium; assay type: functional
Method in brief: (§1)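 MIC by CLSI-standard broth microdilution, run both in Mueller-Hinton broth and in casein hydrolysate-yeast extract (CCY) medium. Inoculum 5 × 10^5 CFU/ml.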

Staphylococcus aureus [2] = assay: Antibacterial activity against Staphylococcus aureus LUG855 in Mueller-Hinton medium; assay type: functional; method in brief: as §1
Staphylococcus aureus [3] = assay: Antibacterial activity against community acquired methicillin-resistant Staphylococcus aureus HT20010734 in Mueller-Hinton medium; assay type: functional; method in brief: as §1
Staphylococcus aureus [4] = assay: Antibacterial activity against community acquired methicillin-resistant Staphylococcus aureus HT20020488 in Mueller-Hinton medium; assay type: functional; method in brief: as §1
Staphylococcus aureus [5] = assay: Antibacterial activity against community acquired methicillin-resistant Staphylococcus aureus HT20030203 in Mueller-Hinton medium; assay type: functional; method in brief: as §1
Staphylococcus aureus [6] = assay: Antibacterial activity against community acquired methicillin-resistant Staphylococcus aureus HT20040332 in Mueller-Hinton medium; assay type: functional; method in brief: as §1
Staphylococcus aureus [7] = assay: Decrease in Panton-Valentine leukocidin level in Staphylococcus aureus LUG855 in CCY medium; assay type: functional, organism-based
Method in brief: (§2)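 Viable counts by plating diluted broth. Supernatant PVL measured by sandwich ELISA. μg PVL per log10 CFU is expressed as a percentage of the drug-free control. Means ± SD of five (LUG855) or three (clinical isolates) experiments. One-way ANOVA with Dunnett's test.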

Staphylococcus aureus [8] = assay: Decrease in Panton-Valentine leukocidin level in community acquired methicillin-resistant Staphylococcus aureus HT20010734 in CYY medium; assay type: functional, organism-based; method in brief: as §2
Staphylococcus aureus [9] = assay: Decrease in Panton-Valentine leukocidin level in community acquired methicillin-resistant Staphylococcus aureus HT20020488 in CYY medium; assay type: functional, organism-based; method in brief: as §2
Staphylococcus aureus [10] = assay: Decrease in Panton-Valentine leukocidin level in community acquired methicillin-resistant Staphylococcus aureus HT20030203 in CYY medium; assay type: functional, organism-based; method in brief: as §2
Staphylococcus aureus [11] = assay: Decrease in Panton-Valentine leukocidin level in community acquired methicillin-resistant Staphylococcus aureus HT20040332 in CYY medium; assay type: functional, organism-based; method in brief: as §2
Staphylococcus aureus [12] = assay: Decrease in Panton-Valentine leukocidin level in community acquired methicillin-resistant Staphylococcus aureus HT20041010 in CYY medium; assay type: functional, organism-based; method in brief: as §2
Staphylococcus aureus [13] = assay: Antibacterial activity against Staphylococcus aureus LUG855 in CCY media; assay type: functional; method in brief: as §1
Staphylococcus aureus [14] = assay: Increase in Panton-Valentine leukocidin level in Staphylococcus aureus LUG855 in CCY medium; assay type: functional, organism-based; method in brief: as §2
Staphylococcus aureus [15] = assay: Increase in Panton-Valentine leukocidin level in community acquired methicillin-resistant Staphylococcus aureus HT20030203 in CYY medium; assay type: functional, organism-based; method in brief: as §2
Staphylococcus aureus [16] = assay: Increase in Panton-Valentine leukocidin level in community acquired methicillin-resistant Staphylococcus aureus HT20040332 in CYY medium; assay type: functional, organism-based; method in brief: as §2
Staphylococcus aureus [17] = assay: Increase in Panton-Valentine leukocidin level in community acquired methicillin-resistant Staphylococcus aureus HT20041010 in CYY medium; assay type: functional, organism-based; method in brief: as §2
Staphylococcus aureus [18] = assay: Antibacterial activity against community acquired methicillin-resistant Staphylococcus aureus HT20010734 in CCY medium; assay type: functional; method in brief: as §1
Staphylococcus aureus [19] = assay: Antibacterial activity against community acquired methicillin-resistant Staphylococcus aureus HT20020488 in CCY medium; assay type: functional; method in brief: as §1
Staphylococcus aureus [20] = assay: Antibacterial activity against community acquired methicillin-resistant Staphylococcus aureus HT20030203 in CCY media; assay type: functional; method in brief: as §1
Staphylococcus aureus [21] = assay: Antibacterial activity against community acquired methicillin-resistant Staphylococcus aureus HT20040332 in CCY media; assay type: functional; method in brief: as §1
Staphylococcus aureus [22] = assay: Antibacterial activity against community acquired methicillin-resistant Staphylococcus aureus HT20041010 in CCY media; assay type: functional; method in brief: as §1
Staphylococcus aureus [23] = assay: Increase in Panton-Valentine leukocidin level in community acquired methicillin-resistant Staphylococcus aureus HT20010734 in CYY medium; assay type: functional, organism-based; method in brief: as §2

| SMILES | MIC (Staphylococcus aureus [1]) | MIC (Staphylococcus aureus [2]) | MIC (Staphylococcus aureus [3]) | MIC (Staphylococcus aureus [4]) | MIC (Staphylococcus aureus [5]) | MIC (Staphylococcus aureus [6]) | Activity (Staphylococcus aureus [7]) | Activity (Staphylococcus aureus [8]) | Activity (Staphylococcus aureus [9]) | Activity (Staphylococcus aureus [10]) | Activity (Staphylococcus aureus [11]) | Activity (Staphylococcus aureus [12]) | MIC (Staphylococcus aureus [13]) | MIC (Staphylococcus aureus [18]) | MIC (Staphylococcus aureus [19]) | MIC (Staphylococcus aureus [20]) | MIC (Staphylococcus aureus [21]) | MIC (Staphylococcus aureus [22]) | further results |
| --- | --- | --- | --- | --- | --- | --- | --- | --- | --- | --- | --- | --- | --- | --- | --- | --- | --- | --- | --- |
| CC(=O)NC[C@H]1CN(c2ccc(N3CCOCC3)c(F)c2)C(=O)O1 [LINEZOLID] | 1 µg/mL (≈ 2.96 µM) | 1 µg/mL (≈ 2.96 µM) | 0.5 µg/mL (≈ 1.48 µM) | 0.5 µg/mL (≈ 1.48 µM) | 1 µg/mL (≈ 2.96 µM) | 1 µg/mL (≈ 2.96 µM) | Dose-dependent effect | Dose-dependent effect | Dose-dependent effect | Dose-dependent effect | Dose-dependent effect | Dose-dependent effect |  |  |  |  |  |  |  |
| Cc1onc(-c2ccccc2)c1C(=O)N[C@@H]1C(=O)N2[C@@H]1SC(C)(C)[C@@H]2C(=O)O [OXACILLIN] | 32 µg/mL (≈ 79.7 µM) | 0.12 µg/mL (≈ 0.299 µM) | 32 µg/mL (≈ 79.7 µM) | 8 µg/mL (≈ 19.9 µM) | 32 µg/mL (≈ 79.7 µM) | 16 µg/mL (≈ 39.9 µM) |  |  |  |  |  |  | 0.06 µg/mL (≈ 0.149 µM) | 16 µg/mL (≈ 39.9 µM) | 8 µg/mL (≈ 19.9 µM) | 16 µg/mL (≈ 39.9 µM) | 8 µg/mL (≈ 19.9 µM) | 16 µg/mL (≈ 39.9 µM) | Activity (Staphylococcus aureus [14]): Active; Activity (Staphylococcus aureus [15]): Active; Activity (Staphylococcus aureus [16]): Active; Activity (Staphylococcus aureus [17]): Active; Activity (Staphylococcus aureus [23]): Active |
| CCC[C@@H]1C[C@@H](C(=O)N[C@@H]([C@H]2O[C@H](SC)[C@H](O)[C@@H](O)[C@H]2O)[C@H](C)Cl)N(C)C1 [CLINDAMYCIN] | > 128 µg/mL | 0.06 µg/mL (≈ 0.141 µM) | 0.12 µg/mL (≈ 0.282 µM) | > 128 µg/mL | 0.12 µg/mL (≈ 0.282 µM) | > 128 µg/mL | Dose-dependent effect | Dose-dependent effect | Dose-dependent effect | Dose-dependent effect | Dose-dependent effect | Dose-dependent effect | 0.12 µg/mL (≈ 0.282 µM) | 0.25 µg/mL (≈ 0.588 µM) | > 128 µg/mL | 0.25 µg/mL (≈ 0.588 µM) | > 128 µg/mL | > 128 µg/mL |  |
| CC(=O)O[C@H]1C[C@@]2(C)[C@@H](C[C@@H](O)[C@H]3[C@@]4(C)CC[C@@H](O)[C@@H](C)[C@@H]4CC[C@@]32C)/C1=C(\CCC=C(C)C)C(=O)O [FUSIDIC ACID] | > 128 µg/mL | < 0.03 µg/mL |  | 4 µg/mL (≈ 7.74 µM) | 0.12 µg/mL (≈ 0.232 µM) |  |  |  |  |  |  |  | < 0.03 µg/mL |  | 4 µg/mL (≈ 7.74 µM) | 0.06 µg/mL (≈ 0.116 µM) |  | 128 µg/mL (≈ 248 µM) |  |
